ChEMBL document CHEMBL5712901, “DOT1L inhibition blocks multiple myeloma cell proliferation by suppressing IRF4-MYC signaling” (2019)
Activity calls are given as the source filed them. The rule behind the calls is not given here.

Columns and labels:
MM1.S [1] = assay: Antiproliferative activity against human MM1.S cells treated 3 days at 1 uM; type: functional, cell-based; conditions: time 3.0 day
Summary of the method: (§1)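 Cell lines in 6-well plates, 2 × 10^4 to 8 × 10^5 cells/well, exposed to DOT1L inhibitor at 0.25-1 μM or DMSO, with medium and drug refreshed every 3 days. Viability read with Cell Counting Kit-8 on a microplate reader. Values normalized to untreated cells; mean of 3 replications ± SEM.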

KMS-11 = assay: Antiproliferative activity against human KMS-11 cells treated 3 days at 1 uM; type: functional, cell-based; conditions: time 3.0 day; summary of the method: as §1
KMS-12-PE [2] = assay: Antiproliferative activity against human KMS-12-PE cells treated 3 days at 1 uM; type: functional, cell-based; conditions: time 3.0 day; summary of the method: as §1
RPMI-8226 [3] = assay: Induction of apoptosis in human RPMI-8226 cells assessed as late apoptotic cells at 1 uM for 6 days by annexin-V based propidium iodide staining based flow cytometric analysis (reference value: 10.5%); type: functional; conditions: time 6 day
RPMI-8226 [4] = assay: Induction of apoptosis in human RPMI-8226 cells assessed as viable cells at 1 uM for 6 days by annexin-V based propidium iodide staining based flow cytometric analysis (reference value: 79.0%); type: functional; conditions: RPMI-8226, 144 h, time 6 day, read-out: Activity
RPMI-8226 [5] = assay: Effect on human RPMI-8226 cells assessed as change in Myc mRNA level at 1 uM for 3 days by ChIP-qPCR analysis; type: functional, cell-based; conditions: time 3.0 day
Summary of the method: (§2)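 ChIP-qPCR for H3K79me2 at IRF4-MYC signaling genes after 1 μM inhibitor or DMSO for 3 days. Signal normalized to input DNA. An intergenic region 28 kb upstream of KLF2 served as negative control. Mean of 3 replications ± SEM.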

MM1.S [6] = assay: Effect on human MM1.S cells assessed as change in IRF4 mRNA level at 1 uM for 3 days by ChIP-qPCR analysis; type: functional, cell-based; conditions: time 3.0 day; summary of the method: as §2
MM1.S [7] = assay: Effect on human MM1.S cells assessed as change in PRDM1 mRNA level at 1 uM for 3 days by ChIP-qPCR analysis; type: functional, cell-based; conditions: time 3.0 day; summary of the method: as §2
RPMI-8226 [8] = assay: Upregulation of IFN in human RPMI-8226 cells assessed as increase in IFITM1 gene at 1 uM for 6 days by qRT-PCR analysis; type: functional, cell-based; conditions: time 6.0 day
KMS-12-PE [9] = assay: Effect on human KMS-12-PE cells assessed as change in IRF4 mRNA level by qRT-PCR analysis; type: functional, cell-based
Summary of the method: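 Basal MYC and IRF4 mRNA in untreated cells measured by qRT-PCR. Normalized to ACTB; mean of 3 replications ± SEM.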

KMS-12-BM = assay: Effect on human KMS-12-BM cells assessed as decrease in MYC mRNA level at 1 uM for 6 days by qRT-PCR analysis; type: functional, cell-based; conditions: time 6.0 day
Summary of the method: (§3)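 qRT-PCR of MYC and IRF4 after 1 μM DOT1L inhibitor for 6 days. Normalized to ACTB; mean of 3 replications ± SEM.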

KMS-12-PE [10] = assay: Effect on human KMS-12-PE cells assessed as decrease in MYC mRNA level at 1 uM for 6 days by qRT-PCR analysis; type: functional, cell-based; conditions: time 6.0 day; summary of the method: as §3
KMS-12-PE [11] = assay: Effect on human KMS-12-PE cells assessed as decrease in IRF4 mRNA level at 1 uM for 6 days by qRT-PCR analysis; type: functional, cell-based; conditions: time 6.0 day; summary of the method: as §3
KMS-12-PE [12] = assay: Antiproliferative activity against human KMS-12-PE cells assessed as reduction in cell viability measured at 1 uM for 18 days; type: functional, cell-based; conditions: time 18.0 day
MM1.S [13] = assay: Upregulation of IFN in human MM1.S cells assessed as increase in ISG15 gene at 1 uM for 6 days by qRT-PCR analysis; conditions: time 6.0 day
MM1.S [14] = assay: Upregulation of IFN in human MM1.S cells assessed as increase in IFITM1 gene at 1 uM for 6 days by qRT-PCR analysis; conditions: time 6.0 day
RPMI-8226 [15] = assay: Upregulation of IFN in human RPMI-8226 cells assessed as increase in IFI44 gene at 1 uM for 6 days by qRT-PCR analysis; conditions: time 6.0 day
RPMI-8226 [16] = assay: Upregulation of IFN in human RPMI-8226 cells assessed as increase in IFIT1 gene at 1 uM for 6 days by qRT-PCR analysis; conditions: time 6.0 day
RPMI-8226 [17] = assay: Upregulation of BATF3 gene in human RPMI-8226 cells at 1 uM for 6 days by; type: functional, cell-based; conditions: time 6.0 day
RPMI-8226 [18] = assay: Upregulation of CTSH gene in human RPMI-8226 cells at 1 uM for 6 days by; type: functional, cell-based; conditions: time 6.0 day
Summary of the method: (§4)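 Human myeloma lines RPMI-8226 and MM.1S exposed to 1 μM DOT1L inhibitor, or DMSO, for 6 days. Whole-genome expression profiled on gene expression microarray.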

RPMI-8226 [19] = assay: Upregulation of FBXO2 gene in human RPMI-8226 cells at 1 uM for 6 days by; type: functional, cell-based; conditions: time 6.0 day; summary of the method: as §4
RPMI-8226 [20] = assay: Upregulation of HLA-DRB5 gene in human RPMI-8226 cells at 1 uM for 6 days by; type: functional, cell-based; conditions: time 6.0 day
RPMI-8226 [21] = assay: Upregulation of LAMB3 gene in human RPMI-8226 cells at 1 uM for 6 days by; type: functional, cell-based; conditions: time 6.0 day
RPMI-8226 [22] = assay: Upregulation of MS4A4A gene in human RPMI-8226 cells at 1 uM for 6 days by; type: functional, cell-based; conditions: time 6.0 day
RPMI-8226 [23] = assay: Upregulation of MYOF gene in human RPMI-8226 cells at 1 uM for 6 days by; type: functional, cell-based; conditions: time 6.0 day
RPMI-8226 [24] = assay: Upregulation of PTPRD gene in human RPMI-8226 cells at 1 uM for 6 days by; type: functional, cell-based; conditions: time 6.0 day
MM1.S [25] = assay: Upregulation of BHLHE22 gene in human MM1.S cells at 1 uM for 6 days by; type: functional, cell-based; conditions: time 6.0 day
MM1.S [26] = assay: Upregulation of CLIP2 gene in human MM1.S cells at 1 uM for 6 days by; type: functional, cell-based; conditions: time 6.0 day; summary of the method: as §4
MM1.S [27] = assay: Upregulation of CTSH gene in human MM1.S cells at 1 uM for 6 days by; type: functional, cell-based; conditions: time 6.0 day; summary of the method: as §4
MM1.S [28] = assay: Upregulation of FAM200B gene in human MM1.S cells at 1 uM for 6 days by; type: functional, cell-based; conditions: time 6.0 day; summary of the method: as §4
MM1.S [29] = assay: Upregulation of FZD1 gene in human MM1.S cells at 1 uM for 6 days by; type: functional, cell-based; conditions: time 6.0 day; summary of the method: as §4
MM1.S [30] = assay: Upregulation of HLA-DRB1 gene in human MM1.S cells at 1 uM for 6 days by; type: functional, cell-based; conditions: time 6.0 day
MM1.S [31] = assay: Upregulation of NOG gene in human MM1.S cells at 1 uM for 6 days by; type: functional, cell-based; conditions: time 6.0 day
MM1.S [32] = assay: Upregulation of NTNG1 gene in human MM1.S cells at 1 uM for 6 days by; type: functional, cell-based; conditions: time 6.0 day
MM1.S [33] = assay: Upregulation of POPDC2 gene in human MM1.S cells at 1 uM for 6 days by; type: functional, cell-based; conditions: time 6.0 day
MM1.S [34] = assay: Upregulation of RORC gene in human MM1.S cells at 1 uM for 6 days by; type: functional, cell-based; conditions: time 6.0 day
MM1.S [35] = assay: Upregulation of SMIM14 gene in human MM1.S cells at 1 uM for 6 days by; type: functional, cell-based; conditions: time 6.0 day
MM1.S [36] = assay: Upregulation of SNX10 gene in human MM1.S cells at 1 uM for 6 days by; type: functional, cell-based; conditions: time 6.0 day
MM1.S [37] = assay: Effect on human MM1.S cells assessed as change in IRF4 mRNA level at 1 uM for 6 days by qRT-PCR analysis; conditions: time 6.0 day

CC(C)N(C[C@H]1O[C@@H](n2cnc3c(N)ncnc32)[C@H](O)[C@@H]1O)[C@H]1C[C@@H](CCc2nc3cc(C(C)(C)C)ccc3[nH]2)C1 [PINOMETOSTAT] was tested, and the Activity (MM1.S [1]) was “Active”, the Activity (KMS-11) was “Active” and the Activity (KMS-12-PE [2]) was “inactive”. The Activity (RPMI-8226 [3]) was 18.3%, the viability at 1 µM (RPMI-8226 [4]) was 63.5% and the Activity (RPMI-8226 [5]) was “Active”. The Activity (MM1.S [6]) was “Active”, the Activity (MM1.S [7]) was “Active” and the Activity (RPMI-8226 [8]) was “Active”. For the same compound, the Activity (KMS-12-PE [9]) was “Active”, the Activity (KMS-12-BM) was “Active” and the Activity (KMS-12-PE [10]) was “Active”. For the same compound, the Activity (KMS-12-PE [11]) was “Active”, the Activity (KMS-12-PE [12]) was “Active” and the Activity (MM1.S [13]) was “Active”. For the same compound, the Activity (MM1.S [14]) was “Active”, the Activity (RPMI-8226 [15]) was “Active” and the Activity (RPMI-8226 [16]) was “Active”.
CC(C)N(CCCNC(=O)Nc1ccc(C(C)(C)C)cc1)C[C@H]1O[C@@H](n2cc(Br)c3c(N)ncnc32)[C@H](O)[C@@H]1O was tested, and the Activity (MM1.S [1]) was “Active”, the Activity (KMS-11) was “Active” and the Activity (KMS-12-PE [2]) was “inactive”. The Activity (RPMI-8226 [3]) was 12.9%, the viability at 1 µM (RPMI-8226 [4]) was 60.9% and the Activity (RPMI-8226 [5]) was “Active”. For the same compound, the Activity (MM1.S [6]) was “Active”, the Activity (KMS-12-PE [9]) was “Active” and the Activity (KMS-12-BM) was “Active”. For the same compound, the Activity (KMS-12-PE [10]) was “Active”, the Activity (KMS-12-PE [11]) was “Active” and the Activity (KMS-12-PE [12]) was “Active”. The Activity (RPMI-8226 [17]) was “Active”, the Activity (RPMI-8226 [18]) was “Active” and the Activity (RPMI-8226 [19]) was “Active”. For the same compound, the Activity (RPMI-8226 [20]) was “Active”, the Activity (RPMI-8226 [21]) was “Active” and the Activity (RPMI-8226 [22]) was “Active”. For the same compound, the Activity (RPMI-8226 [23]) was “Active”, the Activity (RPMI-8226 [24]) was “Active” and the Activity (MM1.S [25]) was “Active”. The Activity (MM1.S [26]) was “Active”, the Activity (MM1.S [27]) was “Active” and the Activity (MM1.S [28]) was “Active”. The Activity (MM1.S [29]) was “Active”, the Activity (MM1.S [30]) was “Active” and the Activity (MM1.S [31]) was “Active”. The Activity (MM1.S [32]) was “Active”, the Activity (MM1.S [33]) was “Active” and the Activity (MM1.S [34]) was “Active”. For the same compound, the Activity (MM1.S [35]) was “Active”, the Activity (MM1.S [36]) was “Active” and the Activity (MM1.S [37]) was “Active”. The Activity (MM1.S [13]) was “Active”, the Activity (MM1.S [14]) was “Active” and the Activity (RPMI-8226 [15]) was “Active”. For the same compound, the Activity (RPMI-8226 [16]) was “Active”.
